Assay results taken from the M2OR odorant receptor database.

target: T1, OR10G2 (Homo sapiens) (UniProt Q8NGC3); conditions: stereoisomer not certain
T1 sequence (whole entry): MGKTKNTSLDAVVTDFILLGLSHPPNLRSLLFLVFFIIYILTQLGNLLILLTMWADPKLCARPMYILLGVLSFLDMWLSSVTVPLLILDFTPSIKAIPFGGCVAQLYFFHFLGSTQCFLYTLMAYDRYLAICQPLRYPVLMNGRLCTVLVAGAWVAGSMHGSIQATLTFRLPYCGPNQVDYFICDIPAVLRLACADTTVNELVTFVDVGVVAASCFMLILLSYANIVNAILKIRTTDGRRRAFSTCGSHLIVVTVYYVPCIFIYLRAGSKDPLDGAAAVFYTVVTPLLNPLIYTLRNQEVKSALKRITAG
Procedure, shortened: (§1)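 Values were gathered from published papers (main text and supplementary material), with extra details requested from the original authors when needed, and checked for typos and inconsistencies. Each receptor–molecule pair is called responsive (active) if the original authors judged the measured signal statistically different from baseline, and non-responsive (inactive) otherwise. Assay methods varied by source, often transient mammalian cell-line luciferase assays. Recorded details include cell line, G-protein, co-transfected protein and tags.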

Odorant receptor agonist call, inactive:
CCCCCCC=CCCC=O, CC1CCCCCCCCCCCCC(=O)C1 (stereo not given), CCC1OC(=O)C(O)=C1C (stereo not given), CCCCCC(=O)C(C)C(C)=O (stereo not given), CC1=C(O)C(=O)C(C)O1 (stereo not given), CC1=NC(C)C(C)S1 (stereo not given), CCC1OC(C)=C(O)C1=O (stereo not given), CCCC(S)CCOC(C)=O (stereo not given), CCCCCC(S)C(C)CO (stereo not given), CCCCC(S)C(C)CO (stereo not given), CC(CO)CS (stereo not given), CC(=O)c1c(C)c([N+](=O)[O-])c(C(C)(C)C)c([N+](=O)[O-])c1C, Cc1cnc(C)c(C)n1, CCC(S)C(C)CO (stereo not given), CC1=C(O)C(=O)OC1C (stereo not given)

target: T2, OR10G3 (Homo sapiens) (UniProt Q8NGC4); conditions: stereoisomer not certain
T2 sequence (whole entry): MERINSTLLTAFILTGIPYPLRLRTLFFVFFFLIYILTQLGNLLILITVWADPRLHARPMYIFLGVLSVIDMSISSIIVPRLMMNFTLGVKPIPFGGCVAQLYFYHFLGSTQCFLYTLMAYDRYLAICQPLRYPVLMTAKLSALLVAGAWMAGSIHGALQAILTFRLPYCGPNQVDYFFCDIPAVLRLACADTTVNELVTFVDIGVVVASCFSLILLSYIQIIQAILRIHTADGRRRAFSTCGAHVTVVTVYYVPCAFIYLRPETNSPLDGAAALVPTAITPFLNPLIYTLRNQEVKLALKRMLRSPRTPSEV
Procedure, shortened: as §1

Odorant receptor agonist call, inactive:
CCCCCCC=CCCC=O, CC1CCCCCCCCCCCCC(=O)C1 (stereo not given), CCC1OC(=O)C(O)=C1C (stereo not given), CCCCCC(=O)C(C)C(C)=O (stereo not given), CC1=C(O)C(=O)C(C)O1 (stereo not given), CC1=NC(C)C(C)S1 (stereo not given), CCC1OC(C)=C(O)C1=O (stereo not given), CCCC(S)CCOC(C)=O (stereo not given), CCCCCC(S)C(C)CO (stereo not given), CCCCC(S)C(C)CO (stereo not given), CC(CO)CS (stereo not given), CC(=O)c1c(C)c([N+](=O)[O-])c(C(C)(C)C)c([N+](=O)[O-])c1C, Cc1cnc(C)c(C)n1, CCC(S)C(C)CO (stereo not given), CC1=C(O)C(=O)OC1C (stereo not given)

target: T3, OR10G4 (Homo sapiens) (UniProt Q8NGN3); conditions: stereoisomer not certain
T3 sequence (whole entry): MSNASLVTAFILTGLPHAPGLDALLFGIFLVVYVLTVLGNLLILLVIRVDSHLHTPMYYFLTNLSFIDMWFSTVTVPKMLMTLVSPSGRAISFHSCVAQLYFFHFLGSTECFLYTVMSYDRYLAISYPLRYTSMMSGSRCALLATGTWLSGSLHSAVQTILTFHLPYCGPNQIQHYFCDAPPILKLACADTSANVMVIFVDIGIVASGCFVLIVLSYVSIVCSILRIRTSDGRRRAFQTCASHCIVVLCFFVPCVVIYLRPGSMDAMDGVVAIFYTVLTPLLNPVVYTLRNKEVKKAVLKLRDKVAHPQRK
Procedure, shortened: as §1

Odorant receptor agonist call, inactive:
CCCCCCC=CCCC=O, CC1CCCCCCCCCCCCC(=O)C1 (stereo not given), CCC1OC(=O)C(O)=C1C (stereo not given), CCCCCC(=O)C(C)C(C)=O (stereo not given), CC1=C(O)C(=O)C(C)O1 (stereo not given), CC1=NC(C)C(C)S1 (stereo not given), CCC1OC(C)=C(O)C1=O (stereo not given), CCCC(S)CCOC(C)=O (stereo not given), CCCCCC(S)C(C)CO (stereo not given), CCCCC(S)C(C)CO (stereo not given), CC(CO)CS (stereo not given), CC(=O)c1c(C)c([N+](=O)[O-])c(C(C)(C)C)c([N+](=O)[O-])c1C, Cc1cnc(C)c(C)n1, CCC(S)C(C)CO (stereo not given), CC1=C(O)C(=O)OC1C (stereo not given)

target: T4, OR10G6 (Homo sapiens) (UniProt Q8NH81); conditions: stereoisomer not certain
T4 sequence (whole entry): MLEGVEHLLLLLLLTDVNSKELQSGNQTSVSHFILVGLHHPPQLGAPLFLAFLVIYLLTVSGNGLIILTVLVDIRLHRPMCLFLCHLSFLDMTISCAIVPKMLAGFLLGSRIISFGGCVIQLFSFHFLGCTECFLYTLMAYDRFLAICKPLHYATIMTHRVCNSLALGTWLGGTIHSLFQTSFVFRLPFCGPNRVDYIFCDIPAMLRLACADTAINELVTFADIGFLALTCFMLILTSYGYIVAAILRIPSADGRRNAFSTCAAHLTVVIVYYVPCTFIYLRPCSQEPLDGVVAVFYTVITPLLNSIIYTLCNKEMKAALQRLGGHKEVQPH
Procedure, shortened: as §1

Odorant receptor agonist call, inactive:
CCCCCCC=CCCC=O, CC1CCCCCCCCCCCCC(=O)C1 (stereo not given), CCC1OC(=O)C(O)=C1C (stereo not given), CCCCCC(=O)C(C)C(C)=O (stereo not given), CC1=C(O)C(=O)C(C)O1 (stereo not given), CC1=NC(C)C(C)S1 (stereo not given), CCC1OC(C)=C(O)C1=O (stereo not given), CCCC(S)CCOC(C)=O (stereo not given), CCCCCC(S)C(C)CO (stereo not given), CCCCC(S)C(C)CO (stereo not given), CC(CO)CS (stereo not given), CC(=O)c1c(C)c([N+](=O)[O-])c(C(C)(C)C)c([N+](=O)[O-])c1C, Cc1cnc(C)c(C)n1, CCC(S)C(C)CO (stereo not given), CC1=C(O)C(=O)OC1C (stereo not given)
